pIC50: −log10 of the molar value.

Holding throughout (assay type): functional, organism-based
The subject of experiment [1] is Influenza A virus. Description: Antiviral activity against influenza A (A/Washington/10/2008 (H1N1)) virus after 30 mins by NA-star substrate based chemiluminescent assay. The note with it: 0.5 h. In outline: (§1)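 Titrated virus in NA-Star buffer (26 mM MES, 4 mM CaCl2, pH 6.0) was preincubated with ten half-log inhibitor dilutions (0.03–1,000 nM final) for 30 min at 37°C, then with substrate for 30 min at room temperature. Accelerator solution was added and luminescence read for 0.1 s. IC50 came from a Vmax·[1−x/(K+x)] fit, mean of ≥3 experiments.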

For experiment [2], the system named is Influenza A virus. Description: Antiviral activity against influenza A (A/North Carolina/02/2009 (H1N1)) virus after 30 mins by NA-star substrate based chemiluminescent assay. The note with it: 0.5 h. The essentials: as §1
In experiment [3] the test system is Influenza A virus. Description: Antiviral activity against influenza A (A/New York/18/2009 (H1N1)) virus after 30 mins by NA-star substrate based chemiluminescent assay. The note with it: 0.5 h. The essentials:
as §1

Experiment [4] relates to Influenza A virus. Description: Antiviral activity against influenza A (A/Washington/29/2009 (H1N1)) virus after 30 mins by NA-star substrate based chemiluminescent assay. The following applies: 0.5 h. In outline: as §1
Experiment [5] has as its system Influenza A virus. Description: Antiviral activity against influenza A (A/Singapore/91/2009 (H1N1)) virus after 30 mins by NA-star substrate based chemiluminescent assay. The following applies: 0.5 h. The essentials: as §1
In experiment [6] the test system is Influenza A virus. Description: Antiviral activity against influenza A (A/Washington/10/2008 (H1N1)) virus after 30 mins by MUNANA substrate based fluorometric assay. The following applies: 0.5 h. The essentials: (§2)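 Fluorometric NA inhibition with MUNANA (100 μM final). Titrated virus in NA-Star buffer (26 mM MES, 4 mM CaCl2, pH 6.0) was preincubated with ten half-log inhibitor dilutions (0.03–1,000 nM final) for 30 min at 37°C, then with substrate for 30 min at 37°C. The reaction was stopped with 0.1 M glycine in 25% ethanol, pH 10.7, and 4-methylumbelliferone was read at ex 365/em 450 nm. IC50 came from a Vmax·[1−x/(K+x)] fit, mean of ≥3 experiments.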

For experiment [7], the system named is Influenza A virus. Description: Antiviral activity against influenza A (A/North Carolina/02/2009 (H1N1)) virus after 30 mins by MUNANA substrate based fluorometric assay. The following applies: 0.5 h. In outline: as §2
In experiment [8] the test system is Influenza A virus. The experiment can be described thus: Antiviral activity against influenza A (A/New York/18/2009 (H1N1)) virus after 30 mins by MUNANA substrate based fluorometric assay. The following applies: 0.5 h. In outline: as §2
The subject of experiment [9] is Influenza A virus. The experiment can be described thus: Antiviral activity against influenza A (A/Washington/29/2009 (H1N1)) virus after 30 mins by MUNANA substrate based fluorometric assay. The note with it: 0.5 h. The essentials:
as §2

Experiment [10] relates to Influenza A virus. The experiment can be described thus: Antiviral activity against influenza A (A/Singapore/91/2009 (H1N1)) virus after 30 mins by MUNANA substrate based fluorometric assay. The following applies: 0.5 h. The essentials:
as §2

For experiment [11], the system named is Influenza A virus. Description: Antiviral activity against influenza A (A/Washington/10/2008 (H1N1)) virus after 16 to 18 hrs by fetuin substrate based colorimetric assay. The essentials:
(§3)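 Colorimetric NA inhibition with fetuin substrate. Virus was diluted in NA-Star buffer (26 mM MES, 4 mM CaCl2, pH 6.0) to give OD549 of 0.4–0.8 after 18 h. It was preincubated with ten half-log inhibitor dilutions (0.03–1,000 nM final) for 1 h at 37°C, then with fetuin (5.5 mg/ml final) for 16–18 h at 37°C. Released sialic acid was read at 549 nm after periodate/TBA reaction and butanol extraction. IC50 came from a Vmax·[1−x/(K+x)] fit, mean of ≥2 experiments.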

Experiment [12] relates to Influenza A virus. Description: Antiviral activity against influenza A (A/North Carolina/02/2009 (H1N1)) virus after 16 to 18 hrs by fetuin substrate based colorimetric assay. In outline: as §3
Experiment [13] has as its system Influenza A virus. Description: Antiviral activity against influenza A (A/New York/18/2009 (H1N1)) virus after 16 to 18 hrs by fetuin substrate based colorimetric assay. In outline:
as §3

The subject of experiment [14] is Influenza A virus. Description: Antiviral activity against influenza A (A/Washington/29/2009 (H1N1)) virus after 16 to 18 hrs by fetuin substrate based colorimetric assay. In outline:
as §3

For experiment [15], the system named is Influenza A virus. Description: Antiviral activity against influenza A (A/Singapore/91/2009 (H1N1)) virus after 16 to 18 hrs by fetuin substrate based colorimetric assay. In outline: as §3

On to `C/C=C\[C@@H]1C[C@H](C(=O)O)N[C@H]1[C@@H](NC(C)=O)[C@](C)(CCC)OC`, for which the pIC50 (in general, −log10 of the IC50, conventionally taken in molar units) was 9.80 in the experiment on Influenza A virus [1]; 9.74 in the experiment on Influenza A virus [2]; 9.37 with Influenza A virus [3]; 9.46 in the experiment on Influenza A virus [4]; 9.57 in the experiment with Influenza A virus [5]; 9.29 in the experiment with Influenza A virus [6]. The pIC50 in the experiment on Influenza A virus [7] was 9.29; with Influenza A virus [8], 9.13; in the experiment on Influenza A virus [9], 9.28; in the experiment with Influenza A virus [10] it was 9.34; in the experiment on Influenza A virus [11] it was 8.99; with Influenza A virus [12], 9.12. The pIC50 was 9.05 in the experiment with Influenza A virus [13], 8.88 in the experiment with Influenza A virus [14] and 8.85 with Influenza A virus [15].

In the case of `CO[C@@H]([C@@H]1OC(C(=O)O)=C[C@H](NC(=N)N)[C@H]1NC(C)=O)[C@H](O)CO` [LANINAMIVIR], the pIC50 was 9.85 in the experiment on Influenza A virus [1]; 9.31 in the experiment on Influenza A virus [3]; 9.31 in the experiment with Influenza A virus [4]; 9.52 in the experiment with Influenza A virus [5]; 9.28 in the experiment on Influenza A virus [6]; 9.21 in the experiment with Influenza A virus [7]. Also, the pIC50 in the experiment on Influenza A virus [8] is 9.02; in the experiment with Influenza A virus [9] it was 9.13; in the experiment with Influenza A virus [10], 9.29; in the experiment with Influenza A virus [11] it was 9.10; in the experiment on Influenza A virus [12] it was 9.07; in the experiment on Influenza A virus [13], 9.13. For the same compound, the pIC50 in the experiment with Influenza A virus [14] was 8.80; in the experiment with Influenza A virus [15] it was 9.05.

On to `CCC(CC)[C@H](NC(C)=O)[C@@H]1[C@H](O)[C@@H](C(=O)O)C[C@H]1NC(=N)N` [PERAMIVIR ANHYDROUS], for which the pIC50 is 9.96 in the experiment on Influenza A virus [1]; 10.10 with Influenza A virus [2]; 9.92 in the experiment with Influenza A virus [3]; 9.85 with Influenza A virus [4]; 9.96 in the experiment on Influenza A virus [5]; 9.74 with Influenza A virus [6]. Also, the pIC50 in the experiment with Influenza A virus [7] is 9.72; in the experiment with Influenza A virus [8] it was 9.49; in the experiment on Influenza A virus [9] it was 9.70; in the experiment on Influenza A virus [10], 9.85; in the experiment with Influenza A virus [11] it was 9.12; with Influenza A virus [12], 9.15. Also, the values for the pIC50 with Influenza A virus [13], with Influenza A virus [14] and in the experiment on Influenza A virus [15] were 9.39, 9.31 and 9.26, respectively.
